# From PubChem BioAssay
# The list is not random: actives were taken first. Their share in the collection is about 2.1%.
# zfTRPN1 agonist – zebrafish TRPN1 (NompC) channel agonism; HEK293 zebrafish TRPN1-YFP, Fluo-8 calcium fluorescence; 100% = response to 87 µM carbachol; activation, % at 3 µM; 0.18% of 220,000 active; AID 1424;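 active means activation above its plate's cutoff, the mean activation of test wells on that plate plus 3 SD, cut at about 19% in these data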;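 further: 0% = DMSO alone and 100% = 87 µM carbachol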
#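 Material – zebrafish TRPN1-YFP in HEK293 cells · Doses – 3 µM single point · Schedule – dye 1 h 37 °C plus 30 min RT · Signal – Fluo-8 calcium fluorescence, excitation 470-495 nm, emission 515-575 nm · Read-out – % activation versus carbachol response · Control set – carbachol high, DMSO low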
# IMP-1 inh – blocks Pseudomonas aeruginosa IMP-1 metallo-beta-lactamase; AID 1556; inhibition, % at 5.6 µM; purified IMP-1, nitrocefin hydrolysis, epi-absorbance fluorescence; 0.45% of 290,000 active;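 active means inhibition above the mean plus 3 SD of all compounds in the same screening run, cut at about 4.5% in these data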;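 further: 0% = IMP-1 with DMSO and 100% = DMSO wells lacking enzyme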
#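 Material – recombinant IMP-1 enzyme, purified · Amount – IMP-1 0.2 nM before substrate addition · Medium – HEPES buffer pH 7.1 with ZnSO4 and Brij 35 · Timing – 25 °C, 15 min preincubation, 25 min reaction · Measured by – plate fluorescence quenching by hydrolysis product, ex 480/em 530 nm · Read-out – percent enzyme inhibition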
# TRPML3 agonist – human mucolipin-3 channel agonism | Q8TDD5 | HEK293 TRPML3-YFP, Fluo-8 calcium fluorescence; 100% = the carbachol control signal | activation, % at 3 µM | 0.29% of 220,000 active;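 active means activation above its plate's cutoff, the mean activation of the plate's test wells plus 3 SD, cut at about 12% in these data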;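 further: 0% = DMSO only wells and 100% = carbachol wells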
# Target sequence (Q8TDD5 whole entry, looked up): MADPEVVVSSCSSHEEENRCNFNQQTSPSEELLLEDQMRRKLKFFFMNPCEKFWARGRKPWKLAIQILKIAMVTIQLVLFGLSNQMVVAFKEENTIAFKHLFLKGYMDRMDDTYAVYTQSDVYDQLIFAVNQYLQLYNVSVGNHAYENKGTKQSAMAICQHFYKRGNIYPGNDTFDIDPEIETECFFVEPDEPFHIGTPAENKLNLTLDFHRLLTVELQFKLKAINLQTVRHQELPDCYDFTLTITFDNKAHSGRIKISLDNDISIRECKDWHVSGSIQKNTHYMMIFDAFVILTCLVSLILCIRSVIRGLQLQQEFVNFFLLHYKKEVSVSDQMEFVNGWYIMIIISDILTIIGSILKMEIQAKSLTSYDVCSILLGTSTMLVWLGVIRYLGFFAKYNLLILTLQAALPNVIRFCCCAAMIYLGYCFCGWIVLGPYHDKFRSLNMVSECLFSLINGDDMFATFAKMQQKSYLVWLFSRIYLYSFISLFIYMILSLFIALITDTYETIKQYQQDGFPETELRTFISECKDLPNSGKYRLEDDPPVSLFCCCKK
#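 system = HEK293 cells stably carrying human TRPML3-YFP | doses = one concentration, 3 µM nominal, 0.3% DMSO | timing = dye loading 1 h 37 °C then 30 min ambient, 125 s read | detection = Fluo-8 calcium dye fluorescence, ex 470-495, em 515-575 nm | benchmarks = high control carbachol 87 µM, low control DMSO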
# CRFR2-BP antag – CRF-BP/CRF-R2 complex antagonism; HEK293 CRF-R2/CRF-BP, CRF-induced calcium fluorescence; inhibition, % at 11.8 µM; 0.59% of 350,000 active; AID 588475;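 active means inhibition of the ligand-induced calcium signal above about 50% at the single tested concentration, limit read from the data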
# VIM-2 inhibitor – blocks Pseudomonas aeruginosa VIM-2 metallo-beta-lactamase. purified VIM-2, nitrocefin hydrolysis, epi-absorbance fluorescence. inhibition, % at 5.6 µM. 0.89% of 290,000 active. AID 1527;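 active means inhibition above the mean of all tested compounds plus 3 SD, cutoff set per screening run, cut at about 7.5% in these data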;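 further: red hydrolysis product quenches plate fluorescence so inhibitors raise well fluorescence; 0% = enzyme with DMSO and 100% = DMSO without enzyme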
# CRFBP-R2 agonist – agonists of human CRF-binding protein/CRF-R2 receptor complex. 0.46% of 350,000 active. HEK293 CRF-R2/CRF-BP, calcium dye fluorescence (FLIPR); percent of saturating CRF peptide response. activation, % at 13.2 µM. AID 588473;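 active means activation of at least 50%, plus an integration ratio under a set limit after plate pattern correction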;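 further: plate controls were neutral control wells without compound for no effect and CRF at EC100 for full effect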
# * = called active by the depositor; . = no result given.
SMILES,zfTRPN1 agonist,IMP-1 inh,TRPML3 agonist,CRFR2-BP antag,VIM-2 inhibitor,CRFBP-R2 agonist
CCCCC(=O)NC(=S)NNC(=O)CCc1ccccc1,4,-4,1,14,-3,71*
CC(=O)Nc1ccc(N=Cc2c(O)c(C(=O)Nc3ccccc3)cc3ccccc23)cc1,6,-3,2,-88,-5,115*
Cc1ccc(S(=O)(=O)N2CCN(c3ncnc4scc(-c5ccc(F)cc5)c34)CC2)cc1,.,.,.,8,.,-1
NC(=O)C1=C(N=C2CCCCC2)CCCC1,.,.,.,7,.,0
CCCCCC(=O)N1C[C@@H](n2cc(COC(=O)c3ccccc3)nn2)[C@H](O)C[C@@H]1c1ccc(C)cc1,.,.,.,-9,.,0
Cc1ccc(Nc2c(-c3ccccn3)nc3cc(C)ccn23)cc1,-5,-4,0,-8,8.3*,-2
CCc1ccccc1N=C1S/C(=C/c2ccccc2OCC(=O)N2CCOCC2)C(=O)N1C,-1,-1,0,-7,0,-8
COc1cc(/C=C2\SC(=S)N(c3cccnc3)C2=O)ccc1O,21*,-2,6,-1,-1,9
CCOC(=O)N1CCC(=NNC(=O)COc2cccc(C)c2)CC1,-1,-4,0,2,-4,6
COC(=O)C1=C(N)c2c(F)cccc2C1(C#N)c1ccccc1 (centres undefined),1,0,-1,58*,-6,-2
COc1ccc(C2=NOC(CNC(=S)N3CCOCC3)C2)cc1 (centres undefined),0,0,-1,-5,2,0
COC(=O)/C=C1\NC(=O)C(C)S1 (centres undefined),-1,-2,0,10,0,-1
Cc1ccc(SCc2ccc(C(=O)Nc3cccnc3)cc2)cc1,0,15*,0,14,2,-2
CC(C)N1CC(C(=O)Nc2ccc(Br)c(Cl)c2)CC1=O (centres undefined),4,-2,2,60*,-1,0
CC(C)Cn1cc(C(=O)NCCCN2CCC(C)CC2)c2c3ccccc3n(C)c2c1=O,.,.,.,-4,.,-1
COc1ccc(/C=C2\N=C(SC)N(c3ccccc3OC)C2=O)cc1,-2,-2,0,0,0,2
Cc1cccc(C(=O)Nc2scc(-c3ccc(Br)cc3)c2C(=O)O)c1,.,.,.,50*,.,1
COC(=O)c1c(C)[nH]c(O)c1C=Nc1ccc(C(C)C)cc1,1,-2,1,-141,1,126*
Cn1nnnc1SCc1nnc(-c2ccccc2Br)o1,1,-3,0,-11,-4,2
Cc1ccc(CN2CC(C(=O)NCCCSc3ccccc3)CC2=O)cc1 (centres undefined),.,-3,.,56*,-4,1
Cc1cc(OCC(=O)NNC(=O)CCc2ccccc2)ccc1Br,.,-1,.,-6,-4,1
O=C1C=C(c2n[nH]nc2-c2ccccc2)C[C@@H](c2ccc(F)cc2)C1,.,.,.,6,.,3
Cc1cc(C)c(OCC(=O)Nc2ccccc2N2CCOCC2)c(C)c1,24*,-1,15*,-72,0,53*
CCOC(=O)C(Cc1ccc(NC(C)=O)cc1)N1C(=O)c2ccccc2C1=O (centres undefined),.,.,.,6,.,0
O=C(COC(=O)CC(c1ccccc1)c1ccccc1)NCc1ccc(Cl)cc1,-1,-3,0,-171,0,160*
SMILES,zfTRPN1 agonist,IMP-1 inh,TRPML3 agonist,CRFR2-BP antag,VIM-2 inhibitor,CRFBP-R2 agonist
Cc1cc(C)nc(/N=C(\N)Nc2ccc(CC(=O)OC(C)C)cc2)n1,.,-3,.,-6,0,101*
COC(=O)c1ccc2c(c1)C(=O)/C(=C/c1ccc(O)cc1)O2,3,-3,1,-81,-3,77*
COc1ccc(-n2c(-c3cccc(C)c3[N+](=O)[O-])n[nH]c2=S)cc1,0,-2,0,-9,38*,2
Cc1ccc(S(=O)(=O)N2CCOCC2)cc1NC(=O)COC(=O)CNC(=O)c1ccc(Cl)cc1Cl,.,-2,.,-8,-1,0
CC(NC(=S)NC1CCC(C(C)(C)C)CC1)c1ccccc1 (centres undefined),.,-2,.,-10,-6,0
COc1ccc(N2C(=O)C(F)(F)C2c2cccc(F)c2)cc1 (centres undefined),-1,-3,3,11,-2,1
Cc1ccc(S(=O)(=O)c2cc3c(=O)n4ccccc4nc3n(Cc3ccco3)c2=N)cc1C,0,-2,1,7,-1,79*
Cc1cn(CC(=O)N2CCN(c3ccccn3)CC2)c(=O)[nH]c1=O,.,.,.,96*,.,1
COC(=O)c1sccc1NC(=O)C1C2C=CC(O2)C1C(=O)O (centres undefined),0,-2,0,7,-3,0
COc1ccc(C(=O)c2coc3c2C(=O)C(=O)c2ccccc2-3)cc1,-1,12*,-1,-3,5,-1
Cc1ccc(NC(=O)CC2SC(=O)N(c3ccccc3)C2=O)cc1 (centres undefined),1,-3,1,89*,-3,2
COc1cc(NC(=O)C(=O)NCCN2CCNCC2)c(OC)cc1Cl,0,-2,0,3,10*,0
CCCc1cc(=O)oc2c(CN3CCCC3)c(O)ccc12,1,-2,0,0,0,0
CCn1cc(C(=O)NCCN(C)C)c(=O)c2cc(F)c(N3CCN(C)CC3)cc21,.,-2,.,14,12*,1
COC(=O)c1sc2cc([N+](=O)[O-])cc(SCC(C)C)c2c1N,4,-1,2,-156,-1,55*
O=C1NC(=O)C(Cc2ccc(Cl)cc2)(c2ccccc2)N1 (centres undefined),.,.,.,-33,.,0
O=C(CSc1nnc(CNC(=O)c2c(F)cccc2F)o1)NCc1ccco1,.,1,.,-18,0,2
CC(=O)C(C(C)=O)c1cc(NS(=O)(=O)c2ccccc2)ccc1NS(=O)(=O)c1ccccc1,.,-5,.,-97,-2,160*
Cc1nc(N(C)C)c2sc(=S)n(-c3ccccc3)c2n1,-1,-1,0,-4,-2,0
O/C(=C\c1nc2ccccc2nc1/C=C(\O)c1ccccc1)c1ccccc1,0,-3,-1,84*,-2,0
O=C1/C(=C/c2cccs2)SC(=S)N1NS(=O)(=O)c1ccccc1,-1,9.0*,0,27,0,1
O=C(O)C(Cc1ccccc1)Nc1ccc([N+](=O)[O-])cc1[N+](=O)[O-] (centres undefined),.,-2,.,53*,0,4
CCCCCn1nc(C)c(/C=N\NC(=O)c2cc(C)oc2C)c1C,0,-5,1,-176,-4,107*
